Each block holds one molecule with its values, some of them ahead of it. The source made the active and inactive calls. The rule behind the calls is not given here.
How the values were obtained:
[1] = tested on: KMS-11; test: Antiproliferative activity against human KMS-11 cells assessed as inhibition of cell growth at 2.5 uM incubated for 8 days by automated TC10 cell counter based analysis; format: functional; settings: time 8.0 day
In short: (§1)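 KMS11 or H929 cells (RPMI 1640, 10% FBS) seeded at 0.5 million per well in triplicate, treated with 2.5 μM or DMSO for 8 days. Compound-containing medium replaced every 2 days; cells diluted periodically to stay below 1 × 10^6/mL. Viability given relative to DMSO control as mean ± SD (n = 3).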

[2] = target: T1, Protein cereblon/Zinc finger protein Aiolos (Homo sapiens) (UniProt Q96SW2+Q9UKT9); test: Protac activity at CRBN/IKZF3 in human KMS-11 cells assessed as induction of IKZF3 degradation at 2.5 uM incubated for 72 hrs by Western blot analysis; format: cell-based
In short: (§2)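 KMS11 or H929 myeloma cells were treated with DMSO or 2.5 μM for 72 h. IKZF1 and IKZF3 were measured by Western blot with GAPDH as loading control, representative of two independent experiments.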

[3] = target: T1, Protein cereblon/Zinc finger protein Aiolos (Homo sapiens); test: Protac activity at CRBN/IKZF3 in human NCI-H929 cells assessed as induction of IKZF3 degradation at 2.5 uM incubated for 72 hrs by Western blot analysis; format: cell-based; in short: as §2
[4] = target: T2, Cereblon/Ikaros (Homo sapiens) (UniProt Q96SW2+Q13422); test: Protac activity at CRBN/IKZF1 in human KMS-11 cells assessed as induction of IKZF1 degradation at 2.5 uM incubated for 72 hrs by Western blot analysis; format: cell-based; in short: as §2
[5] = Tmax in Swiss albino mouse at 50 mg/kg, ip by LC-MS/MS analysis; format: ADME, organism-based; settings: in vivo
In short: (§3)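 Three male Swiss albino mice received a single 50 mg/kg intraperitoneal dose as a solution in 5% NMP/45% propylene glycol/50% PEG-400 (v/v). Blood was drawn at 0.5, 2 and 8 h and plasma stored at −70 °C. Plasma levels were measured by LC–MS/MS (LLOQ 5.14 ng/mL), reported as mean ± SD of three mice; mice were watched for clinical signs.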

[6] = target: T1, Protein cereblon/Zinc finger protein Aiolos (Homo sapiens); test: Protac activity at CRBN/IKZF3 in wild type HEK293FT cells assessed as induction of IKZF3 degradation at 0.5 to 10 uM incubated for 48 hrs by Western blot analysis; format: cell-based; settings: dose 0.5-10 µM
In short: (§4)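 Wild-type 293FT cells, alongside a CRISPR-Cas9 CRBN-knockout 293FT line, were treated across a concentration range for 48 h. NSD2, IKZF3 and CRBN were immunoblotted with GAPDH as loading control, representative of at least two independent experiments.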

[7] = target: T3, Protein cereblon/Histone-lysine N-methyltransferase NSD2 (Homo sapiens, UniProt O96028+Q96SW2); test: Protac activity at CRBN E3 ligase/ NSD2 PWWP1 domain (208 to 369 residues) in HEK293FT cells assessed as induction of NSD2 degradation 5 uM by Western blot analysis; format: cell-based; settings: time 0-72 hrs, TDE = time-dependent effect
In short: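 293FT cells were treated at 5 μM for 0, 12, 24, 36, 48 or 72 h. Lysates were made in 50 mM Tris-HCl pH 8.0, 150 mM NaCl, 1% NP-40, and NSD2 was immunoblotted with GAPDH as loading control.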

[8] = target: T4, Histone-lysine N-methyltransferase NSD2 (Homo sapiens, UniProt O96028); test: Binding affinity to N-terminal GST-tagged human NSD2 PWWP1 domain (208 to 369 residues) expressed in Escherichia coli […] (DE3) cells assessed as dissociation constant by isothermal titration calorimetry assay
T4 sequence (O96028 whole entry): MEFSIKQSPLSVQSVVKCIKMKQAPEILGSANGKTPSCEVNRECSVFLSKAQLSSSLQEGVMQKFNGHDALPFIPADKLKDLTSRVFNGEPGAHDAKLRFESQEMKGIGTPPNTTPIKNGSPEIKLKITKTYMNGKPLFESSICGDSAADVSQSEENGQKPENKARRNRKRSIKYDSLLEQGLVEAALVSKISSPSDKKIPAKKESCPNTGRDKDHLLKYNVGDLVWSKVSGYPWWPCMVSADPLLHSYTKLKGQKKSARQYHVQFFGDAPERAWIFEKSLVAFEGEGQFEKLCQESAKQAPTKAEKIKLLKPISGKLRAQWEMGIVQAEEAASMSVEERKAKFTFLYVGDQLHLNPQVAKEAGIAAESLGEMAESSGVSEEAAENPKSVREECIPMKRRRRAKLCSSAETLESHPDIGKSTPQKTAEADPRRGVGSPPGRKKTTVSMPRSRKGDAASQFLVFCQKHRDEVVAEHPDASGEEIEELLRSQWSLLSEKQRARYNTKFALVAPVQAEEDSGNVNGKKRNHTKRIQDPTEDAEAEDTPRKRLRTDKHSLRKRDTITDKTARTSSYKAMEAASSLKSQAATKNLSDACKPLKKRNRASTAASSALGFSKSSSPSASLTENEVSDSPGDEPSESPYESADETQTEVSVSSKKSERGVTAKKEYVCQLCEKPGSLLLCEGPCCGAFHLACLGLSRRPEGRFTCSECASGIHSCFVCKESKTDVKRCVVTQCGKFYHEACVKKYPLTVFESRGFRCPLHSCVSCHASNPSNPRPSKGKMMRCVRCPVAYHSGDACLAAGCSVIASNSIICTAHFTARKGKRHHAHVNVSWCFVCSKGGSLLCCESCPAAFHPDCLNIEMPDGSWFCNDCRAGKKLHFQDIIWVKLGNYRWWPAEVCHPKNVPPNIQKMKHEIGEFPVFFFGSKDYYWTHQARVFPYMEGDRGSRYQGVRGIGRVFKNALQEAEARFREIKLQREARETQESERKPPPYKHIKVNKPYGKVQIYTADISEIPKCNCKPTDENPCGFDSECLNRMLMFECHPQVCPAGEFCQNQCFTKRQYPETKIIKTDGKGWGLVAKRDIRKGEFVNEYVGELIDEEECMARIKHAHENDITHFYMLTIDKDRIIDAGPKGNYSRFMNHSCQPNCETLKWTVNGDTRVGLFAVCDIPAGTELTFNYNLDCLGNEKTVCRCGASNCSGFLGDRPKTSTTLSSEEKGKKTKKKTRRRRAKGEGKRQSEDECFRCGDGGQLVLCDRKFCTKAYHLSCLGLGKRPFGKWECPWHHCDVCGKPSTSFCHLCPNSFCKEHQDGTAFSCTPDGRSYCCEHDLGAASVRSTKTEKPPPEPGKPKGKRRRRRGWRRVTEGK

[9] = target: T3, Protein cereblon/Histone-lysine N-methyltransferase NSD2; test: Protac activity at CRBN/NSD2 PWWP1 domain (208 to 369 residues) in wild type HEK293FT cells assessed as induction of NSD2 degradation at 0.5 to 10 uM incubated for 48 hrs by Western blot analysis; format: cell-based; settings: dose 0.5-10 µM; in short: as §4
[10] = target: T3, Protein cereblon/Histone-lysine N-methyltransferase NSD2; test: Protac activity at CRBN E3 ligase/ NSD2 PWWP1 domain (208 to 369 residues) in HEK293FT cells assessed as induction of NSD2 degradation at 2.5 to 10 uM incubated for 48 hrs by Western blot analysis; format: cell-based; settings: dose 2.5-10 µM
In short: (§5)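 293FT cells (DMEM, 10% FBS) were treated with DMSO or compound at the indicated concentrations for 48 h. NSD2 was detected by Western blot of NP-40 lysates with GAPDH as loading control. Blots are representative of at least two independent experiments.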

[11] = Drug concentration in Swiss albino mouse plasma at 50 mg/kg, ip measured after 8 hrs by LC-MS/MS analysis; format: ADME, organism-based; in short: as §3
[12] = Toxicity in Swiss albino mouse assessed as clinical signs of toxicity at 50 mg/kg, ip administered for 8 hrs; format: organism-based; settings: in vivo; in short: as §3
[13] = target: T3, Protein cereblon/Histone-lysine N-methyltransferase NSD2; test: Protac activity at CRBN E3 ligase/ NSD2 PWWP1 domain (208 to 369 residues) in HEK293FT cells assessed as induction of NSD2 degradation incubated for 48 hrs by Western blot analysis; format: cell-based; in short: as §5
[14] = target: T2, Cereblon/Ikaros (Homo sapiens); test: Protac activity at CRBN/IKZF1 in human NCI-H929 cells assessed as induction of IKZF1 degradation at 2.5 uM incubated for 72 hrs by Western blot analysis; format: cell-based; in short: as §2
[15] = target: T3, Protein cereblon/Histone-lysine N-methyltransferase NSD2; test: Protac activity at CRBN E3 ligase/ NSD2 PWWP1 domain (208 to 369 residues) in HEK293FT cells assessed as induction of NSD2 degradation by measuring maximal efficacy at 0.5 to 10 uM incubated for 48 hrs by Western blot analysis relative to control; format: cell-based; settings: dose 0.5-10 µM
In short: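 293FT cells were exposed to 0.5–10 μM for 48 h. NSD2 was immunoblotted with GAPDH as loading control and band intensity quantified by densitometry to derive DC50 and Dmax. Results are mean ± SD of two independent experiments.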

[16] = Cmax in Swiss albino mouse at 50 mg/kg, ip by LC-MS/MS analysis; format: ADME, organism-based; design: dose 50 mg/kg, route ip; settings: in vivo; in short: as §3
[17] = tested on: NCI-H929; test: Antiproliferative activity against human NCI-H929 cells assessed as inhibition of cell growth at 2.5 uM incubated for 8 days by automated TC10 cell counter based analysis; format: functional; settings: time 8.0 day; in short: as §1
[18] = target: von Hippel-Lindau disease tumor suppressor/Histone-lysine N-methyltransferase NSD2 (Homo sapiens) (UniProt O96028+P40337); test: Protac activity at VHL E3 ligase/ NSD2 PWWP1 domain (208 to 369 residues) in HEK293FT cells assessed as induction of NSD2 degradation at 2.5 to 10 uM incubated for 48 hrs by Western blot analysis; format: cell-based; settings: dose 2.5-10 µM; in short: as §5

Activity [2]: Active | Activity [3]: Active | Activity [4]: Active | Tmax [5]: 30 min | Activity [6]: Active | Activity [7]: Tde | Kd [8]: 1100 nM | Activity [9]: Active | Activity [10]: Active | concentration at 8 h [11]: 980 nM | DC50 [13]: 5200 nM | Activity [14]: Active | Emax [15]: > 82% | Cmax [16]: 1350 nM
SMILES: O=C(CNc1cccc2c1C(=O)N(C1CCC(=O)NC1=O)C2=O)NCCCOc1ccc(NC(=O)c2ccc(CN(C(=O)c3ccc4c(c3)OCC(=O)N4)C3CC3)cc2)nc1 (stereo not drawn)
inhibition [1]: Active | Activity [12]: Non-Toxic | inhibition [17]: Active

Activity [2]: Active | Activity [3]: Active | Activity [4]: Active | Activity [14]: Active
SMILES: CC(C)N(Cc1ccc(C(=O)Nc2ccc(OCCCNC(=O)CNc3cccc4c3C(=O)N(C3CCC(=O)NC3=O)C4=O)cn2)cc1)C(=O)c1ccc2c(c1)OCC(=O)N2 (stereo not drawn)

Activity [18]: Active
SMILES: Cc1ncsc1-c1ccc(CNC(=O)[C@@H]2C[C@@H](O)CN2C(=O)[C@@H](NC(=O)CCOCCOCCNC(=O)c2ccc(NC(=O)c3ccc(CN(C(=O)c4ccc5c(c4)OCC(=O)N5)C4CC4)cc3)cc2)C(C)(C)C)cc1

SMILES: CN1C(=O)CCC(N2C(=O)c3cccc(NCC(=O)NCCCOc4ccc(NC(=O)c5ccc(CN(C(=O)c6ccc7c(c6)OCC(=O)N7)C6CC6)cc5)nc4)c3C2=O)C1=O (stereo not drawn)
Kd [8]: 900 nM

— ChEMBL document CHEMBL5137075, “Discovery of a First-in-Class Degrader for Nuclear Receptor Binding SET Domain Protein 2 (NSD2) and Ikaros/Aiolos” (J Med Chem, 2022)
